Data taken from ChEMBL document CHEMBL5500386, “Design, synthesis and bioactivity evaluation of 4-hydroxycoumarin derivatives as potential anti-inflammatory agents against acute lung injury and colitis” (Eur J Med Chem, 2024).
Activity calls are given as the source filed them. The calls are words filed in the database; no cut-off is given here.

Tests used:
J774.A1 [1] = assay: Cytotoxicity against mouse J774.A1 cells assessed as reduction in cell viability at 10 uM measured after 24 hrs by MTT assay; assay type: toxicity, cell-based; conditions: j774.a1, 24 h
In short: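 J774A.1 cells seeded and incubated 24 h, then exposed to 10 μM compound for 24 h. MTT (5.0 mg/mL) added as 10 % for 4 h, formazan dissolved in DMSO with 30 min shaking, absorbance read at 490 nm. Expressed as % of control.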

THP-1 = assay: Antiinflammatory activity in LPS-induced human THP-1 cells assessed as reduction in IL-6 mRNA transcription pretreated for 2 hrs followed by LPS stimulation and measured after 6 hrs by RT-qPCR analysis; assay type: functional, cell-based; conditions: dose 2.5-10 µM
In short: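 J774A.1 or THP-1 cells pretreated with compound for 2 h, then LPS 0.5 μg/mL for 6 h, in triplicate. Total RNA extracted and reverse-transcribed. IL-6 quantified by RT-qPCR over 40 cycles and normalised to β-actin.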

J774.A1 [2] = assay: Inhibition of LPS-induced MAPK activation in mouse J774.A1 cells assessed as reduction in JNK phosphorylation at 5 to 20 uM pretreated for 2 hrs followed by LPS stimulation and measured after 30 mins by Western blot analysis; assay type: cell-based; conditions: dose 5-20 µM, time 2.5 hrs
In short: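 J774A.1 macrophages pretreated with 20, 10 or 5 μM for 2 h, then LPS 0.5 μg/mL for 30 min. RIPA lysates quantified by Bradford. 40 μg run on 12.5 % SDS-PAGE and transferred to PVDF. Blocked 1.5 h in BSA, primary antibody overnight at 4 °C, secondary 2 h at room temperature, detected by ECL.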

[3] = biological target: Mitogen-activated protein kinase 9 (Homo sapiens) (UniProt P45984); assay: Inhibition of JNK2 (unknown origin) at 10 uM relative to control
Mus musculus [4] = assay: Protection against LPS-induced C57BL/6 mouse model of acute lung injury assessed as reduction in inflammatory cell infiltration in lung at 20 mg/kg, po administered 3 times for every 12 hrs followed by LPS stimulation at 5 mg/kg and measured after 6 hrs by H and E staining based analysis; assay type: functional, organism-based; conditions: time 30.0 hrs
In short: (§1)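 LPS-induced ALI in C57BL/6 mice: 20 mg/kg orally three times at 12 h intervals, then intratracheal LPS 5 mg/kg, killed at 6 h. Lungs paraffin-embedded, cut into 5 μm sections and H&E stained. Viewed at ×20.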

Mus musculus [5] = assay: Protection against LPS-induced C57BL/6 mouse model of acute lung injury assessed as reduction in interstitial edema in lungs at 20 mg/kg, po administered 3 times for every 12 hrs followed by LPS stimulation at 5 mg/kg and measured after 6 hrs by H and E staining based analysis; assay type: functional, organism-based; conditions: time 30.0 hrs; in short: as §1
Mus musculus [6] = assay: Protection against LPS-induced C57BL/6 mouse model of acute lung injury assessed as reduction in thickening of the alveolar septum in lungs at 20 mg/kg, po administered 3 times for every 12 hrs followed by LPS stimulation at 5 mg/kg and measured after 6 hrs by H and E staining based analysis; assay type: functional, organism-based; conditions: time 30.0 hrs; in short: as §1
Mus musculus [7] = assay: (§2) Protection against LPS-induced C57BL/6 mouse model of acute lung injury assessed as reduction in interstitial edema in lungs at 20 mg/kg, po administered 3 times for every 12 hrs followed by LPS stimulation at 5 mg/kg and measured after 6 hrs by immunohistochemical staining based analysis; assay type: functional, organism-based; conditions: time 30.0 hrs
In short: (§3)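 LPS-induced ALI in C57BL/6 mice: 20 mg/kg orally three times at 12 h intervals, then intratracheal LPS 5 mg/kg, lungs taken at 6 h. F4/80 IHC: xylene deparaffinisation, citrate pH 6 retrieval for 25 min, primary antibody at 4 °C for 12 h, secondary 1:2000, DAB and hematoxylin. Viewed at ×20.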

Mus musculus [8] = assay: as §2, with “destruction of the alveolar cell structure” for “interstitial edema in lungs”; assay type: functional, organism-based; conditions: time 30.0 hrs; in short: as §3
Mus musculus [9] = assay: Antiinflammatory activity in DSS-induced male C57BL/6 mouse model of inflammatory bowel disease assessed as increase in colon length at 20 mg/kg, IG administered with compound and DSS for 7 days followed by DSS replacement with distilled water for 3 days; assay type: functional, organism-based; conditions: time 10.0 day
Mus musculus [10] = assay: Antiinflammatory activity in DSS-induced male C57BL/6 mouse model of inflammatory bowel disease assessed as increase in body weight at 20 mg/kg, IG administered with compound and DSS for 7 days followed by DSS replacement with distilled water for 3 days; assay type: functional, organism-based; conditions: time 10.0 day
Mus musculus [11] = assay: Antiinflammatory activity in DSS-induced male C57BL/6 mouse model of inflammatory bowel disease assessed as inhibition of IL-6 release in plasma at 20 mg/kg, IG administered with compound and DSS for 7 days followed by DSS replacement with distilled water for 3 days; assay type: functional, organism-based; conditions: time 10.0 day
[12] = Acute toxicity in male ICR mouse assessed as adverse effects at 500 to 1000 mg/kg, po administered daily for 10 days and measured daily; assay type: organism-based; conditions: in vivo, 240 h, dose 500-1000 mg/kg, time 10 day
In short: (§4)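 Male ICR mice (8 weeks, 30 g ± 2 g), acclimatised 1 week, randomised into 1000 mg/kg, 500 mg/kg and untreated control groups (n = 24 total). Dosed by daily gavage, compound dissolved in 0.5 % DMSO then added to normal saline. Body weight and behaviour recorded daily. Euthanised after 10 days; heart, liver, spleen, lung and kidney examined by H&E staining.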

[13] = Acute toxicity in male ICR mouse assessed as histopathological changes in heart at 500 to 1000 mg/kg, po administered daily for 10 days by H and E staining based analysis; assay type: organism-based; conditions: in vivo, 240 h, dose 500-1000 mg/kg, time 10 day; in short: as §4
[14] = Acute toxicity in male ICR mouse assessed as histopathological changes in liver at 500 to 1000 mg/kg, po administered daily for 10 days by H and E staining based analysis; assay type: organism-based; conditions: in vivo, 240 h, dose 500-1000 mg/kg, time 10 day; in short: as §4
[15] = Acute toxicity in male ICR mouse assessed as histopathological changes in lung at 500 to 1000 mg/kg, po administered daily for 10 days by H and E staining based analysis; assay type: organism-based; conditions: in vivo, 240 h, dose 500-1000 mg/kg, time 10 day; in short: as §4
[16] = AUC (0 to t) in male Sprague-Dawley rat at 1 mg/kg, iv measured upto 24 hrs by triple quadrupole mass spectrometric analysis; assay type: ADME, organism-based; conditions: in vivo
In short: (§5)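 Male SD rats (8 weeks, 200 g ± 20 g), n = 3 per route. Oral: 10 mg/kg by gavage in 0.05 % DMSO/normal saline, tail-vein blood at 13 times from 10 min to 24 h. IV: 1 mg/kg tail vein in 5 % DMSO/30 % PEG400/65 % saline, 14 samples from 5 min to 24 h. Heparinised plasma precipitated with acetonitrile containing internal standard. Non-compartmental analysis on mean concentrations.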

[17] = Half life in male Sprague-Dawley rat at 1 mg/kg, iv measured upto 24 hrs by triple quadrupole mass spectrometric analysis; assay type: ADME, organism-based; conditions: in vivo; in short: as §5

Sequence of Mitogen-activated protein kinase 9 (Homo sapiens) (P45984 whole entry, looked up): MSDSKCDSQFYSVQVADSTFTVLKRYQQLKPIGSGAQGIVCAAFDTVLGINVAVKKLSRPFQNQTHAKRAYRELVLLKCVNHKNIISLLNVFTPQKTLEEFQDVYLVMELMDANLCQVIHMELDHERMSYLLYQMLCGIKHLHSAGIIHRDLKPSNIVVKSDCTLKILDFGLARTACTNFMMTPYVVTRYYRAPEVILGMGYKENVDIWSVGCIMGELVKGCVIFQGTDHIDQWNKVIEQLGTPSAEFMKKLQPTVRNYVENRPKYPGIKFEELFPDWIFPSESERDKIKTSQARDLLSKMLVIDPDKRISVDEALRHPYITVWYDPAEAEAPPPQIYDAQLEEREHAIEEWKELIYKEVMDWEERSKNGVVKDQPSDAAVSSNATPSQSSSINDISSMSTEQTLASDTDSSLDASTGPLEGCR

CC(=O)N1CCN(CCOc2cc(=O)oc3ccccc23)CC1
Activity (J774.A1 [1]): Non-Toxic | Activity (THP-1): Dose-Dependent Effect | inhibition (J774.A1 [2]): inactive | inhibition [3]: 5.93% | Activity (Mus musculus [4]): Active | Activity (Mus musculus [5]): Active | Activity (Mus musculus [6]): Active | Activity (Mus musculus [7]): Active | Activity (Mus musculus [8]): Active | Activity (Mus musculus [9]): Active | Activity (Mus musculus [10]): Active | Activity (Mus musculus [11]): Active | Activity [12]: Non-Toxic | Activity [13]: Non-Toxic | Activity [14]: Non-Toxic | Activity [15]: Non-Toxic | AUC(0-t) at 24 h [16]: 929 ng·h/mL | half-life [17]: 18.6 min
